As usually defined, the Ki is the equilibrium dissociation constant of an inhibitor or competing ligand from its target.

Results on two molecules are retold here after PMC4372299 (Molecular imaging and biology : MIB : the official …, 2014).

Series [1] deals with TSPO (Mus musculus, UniProt P50637). Description: Dynamic PET accumulation and displacement of [18F]VUIIS1008 in healthy mice. In kind it is in vivo. A general note: In a radioligand displacement assay an active substance lowers the binding of a labelled ligand.
Series [2] relates to TSPO. The settings on record: cited from earlier work; for enhancement in binding affinity compared to DPA-714: TSPO affinity vs DPA-714.
The target in series [3] is T1, TSPO (Rattus norvegicus, UniProt P16257). Description: Pre-blocking PET study with non-radioactive VUIIS1008 in C6 glioma-bearing rats. Type of series: in vivo. As to conditions: pre-blocking with VUIIS1008 10 mg/kg, range of 2 rats. The essentials: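 In C6 glioma-bearing Wistar rats, the non-radioactive ligand (10 mg/kg i.v.) was given 5 min before a radiotracer bolus (1.2 ± 0.2 mCi via jugular catheter). Dynamic PET ran for 60 min with a metabolite-corrected arterial input function. Tumour and contralateral normal-brain TACs were fitted to a 2-tissue, 4-parameter model, and the range from 2 rats is reported.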

Series [4] has as its target T1, TSPO. Description: Dynamic PET with compartmental modeling in C6 glioma-bearing rats. In kind it is in vivo. The settings on record: for K1 / k2 / k3 / k4: 2-tissue 4-parameter model, n = 5, Mean ± SEM; for %ID/cc (90 min) / K1/k2 / VT=(K1/k2)(1+k3/k4) / k3/k4 (binding potential): C6-glioma bearing rats n = 5, Mean ± SEM. The essentials: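 Male Wistar rats (10 weeks, ~300 g) were implanted with 1.0 × 10⁵ C6 cells in the right hemisphere 2 weeks before imaging, then catheterised and localised by T₂ MRI. Radiotracer 1.2 ± 0.2 mCi was given as a jugular bolus for 90-min dynamic PET with CT attenuation correction. Arterial input was TLC metabolite-corrected. Tumour and contralateral-brain TACs were fitted with 1- and 2-tissue models to give K₁–k₄, V_T and BP_ND.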

Where [5] appears, read: challenger 10 mg/kg at scan mid-point (30 min).

On to `CCc1cc(CC)n2nc(-c3ccc(OCCF)cc3)c(CC(=O)N(CC)CC)c2n1` [VUIIS1008, 2-(5,7-diethyl-2-(4-(2-fluoroethoxy)phenyl)pyrazolo[1,5-a]pyrimidin-3-yl)-N,N-diethylacetamide], for which, at TSPO [1] (setting [5]), the “displacement of [18F]VUIIS1008 from myocardium and lung tissue” value is “rapid and significant displacement”; the “displacement of [18F]VUIIS1008 from renal tissue” value is on record as “partial displacement”. In the series on TSPO [2], the “enhancement in binding affinity compared to DPA-714” value was 36 fold. For the same molecule, the Ki at TSPO [2] (read-out: Ki (binding affinity), TSPO) is 0.3 nM.

As for `CCc1cc(CC)n2nc(-c3ccc(OCC[18F])cc3)c(CC(=O)N(CC)CC)c2n1` [[^18F]VUIIS1008, 2-(5,7-diethyl-2-(4-(2-[^18F]fluoroethoxy)phenyl)pyrazolo[1,5-a]pyrimidin-3-yl)-N,N-diethylacetamide], the “binding reversibility in healthy, TSPO-rich tissues” value at TSPO [1] (dynamic PET) is “reversible binding”. Moreover, the “enhancement in binding affinity compared to DPA-714” value in the series on TSPO [2] is on record as “approximately 36 fold”. Moreover, on TSPO [3] (normal brain), the K1/k2 is 0.059 – 0.061, the “VT=(K1/k2)(1+k3/k4)” value is reported as 0.380 – 0.615 and the “k3/k4 (binding potential)” value is 4.888 – 13.507. At TSPO [3] (tumor), the K1/k2 was 0.124 – 0.143, the “VT=(K1/k2)(1+k3/k4)” value is 0.618 – 0.767 and the “k3/k4 (binding potential)” value is given as 3.972 – 4.368. On TSPO [4] (C6 glioma-bearing rats), the “VT ratio between tumor and normal brain” value worked out at 6.0. Besides, the “clearance of tracer from plasma” value on TSPO [4] (C6 glioma-bearing rats, n = 6) is on record as “cleared rapidly”. On TSPO [4] (normal brain), this molecule came in with a K1 of 0.881 ± 0.392, a k2 of 2.078 ± 1.666, a k3 of 0.172 ± 0.070 and a k4 of 0.037 ± 0.004. At TSPO [4] (normal brain), the “%ID/cc (90 min)” value turned out to be 0.103 ± 0.031 %ID/cc, the K1/k2 turned out to be 0.86 mL/g, the “VT=(K1/k2)(1+k3/k4)” value was 4.210 ± 1.612 and the “k3/k4 (binding potential)” value was 4.435 ± 1.387. Also, the K1/k2 at TSPO [4] (normal brain, listed as 18F-VUIIS1008) is 0.855 ± 0.325 mL/g. At TSPO [4] (tumor (C6 glioma)), this molecule came in with a K1 of 0.709 ± 0.306, a k2 of 0.442 ± 0.101, a k3 of 0.113 ± 0.013 and a k4 of 0.009 ± 0.002. Further, on TSPO [4] (tumor), the “%ID/cc (90 min)” value amounted to 0.310 ± 0.051 %ID/cc, the K1/k2 was 1.90 mL/g, the “VT=(K1/k2)(1+k3/k4)” value is recorded as 25.224 ± 10.035 and the “k3/k4 (binding potential)” value came to 12.63. In addition, at TSPO [4] (tumor, listed as 18F-VUIIS1008), the K1/k2 was determined as 1.902 ± 0.816 mL/g and the “k3/k4 (binding potential)” value was found to be 12.634 ± 1.406.
